Assay outcomes from PubChem BioAssay.
MEKK3 PB1 HTS – modulators (inhibitors or enhancers) of MEK5 binding to human MEKK3 PB1 domain; 290,000 compounds, 1.4% hits; AID 1529; bead-based flow cytometry, Alexa488-MEK5 binding to MEKK3; actives lie on both sides; 0 = blocked by unlabeled MEK5, 100 = vehicle; binding response (% of control), % at 10 µM; Q99759;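 active = binding response more than 3 SD above or below the average of its plate-row segment, actives on both sides; inconclusive = wells at one plate position flagged as instrument error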;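 also: Alexa488 bead fluorescence after subtracting the streptavidin-only scavenger bead signal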
UBC13 inh – inhibitors of human UBC13 polyubiquitin chain formation | 330,000 compounds, 0.47% hits | inhibition, % at 20 µM | AID 485273 | P61088 | TR-FRET; in the data active = inhibition above about 45%, passing the limit was not always enough; inconclusive = no clear call, values can overlap the other calls
MEKK2mut PB1 HTS – signal of MEK5 binding to mutant human MEKK2 PB1 domain; bead flow cytometry, Alexa488-MEK5 binding to MEKK2 mutant; percent response, % at 10 µM; 290,000 compounds, 0.35% hits; AID 1530; in the data active = percent response above about 24%, passing the limit was not always enough
PREPL inhibitor – human PREPL enzyme inhibition. recombinant PREPL, fluorescence polarization activity-based probe. AID 2751. Q4J6C6. 320,000 compounds, 0.68% hits. inhibition, % at 5.96 µM; in the data active = inhibition above about 43%;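 also: 0% = enzyme with DMSO and 100% = wells lacking enzyme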
MEKK2 WT-MEK5 – raises or lowers MEK5 binding to wildtype human MEKK2 PB1 domain. Q9Y2U5. bead flow cytometry, Alexa488-MEK5 binding to MEKK2 WT; actives lie on both sides. binding response (% of control), % at 10 µM. 290,000 compounds, 1.1% hits. AID 1531; in the data active = binding response below about 67% or above about 130%; inconclusive = no clear call, values can overlap the other calls; inactive = in between
Apaf-1 inh – blocks human Apaf-1 apoptosome activity; reconstituted apoptosome caspase-3 activity, DEVD-Rh110 fluorescence; inhibition, % at 20 µM; 330,000 compounds, 0.71% hits; AID 489030; active = inhibition of at least 40% at 20 µM;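 also: plate controls were DMSO wells for no effect and DEVD-CHO caspase inhibitor wells for full effect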
Target sequence (O14727 whole entry, looked up): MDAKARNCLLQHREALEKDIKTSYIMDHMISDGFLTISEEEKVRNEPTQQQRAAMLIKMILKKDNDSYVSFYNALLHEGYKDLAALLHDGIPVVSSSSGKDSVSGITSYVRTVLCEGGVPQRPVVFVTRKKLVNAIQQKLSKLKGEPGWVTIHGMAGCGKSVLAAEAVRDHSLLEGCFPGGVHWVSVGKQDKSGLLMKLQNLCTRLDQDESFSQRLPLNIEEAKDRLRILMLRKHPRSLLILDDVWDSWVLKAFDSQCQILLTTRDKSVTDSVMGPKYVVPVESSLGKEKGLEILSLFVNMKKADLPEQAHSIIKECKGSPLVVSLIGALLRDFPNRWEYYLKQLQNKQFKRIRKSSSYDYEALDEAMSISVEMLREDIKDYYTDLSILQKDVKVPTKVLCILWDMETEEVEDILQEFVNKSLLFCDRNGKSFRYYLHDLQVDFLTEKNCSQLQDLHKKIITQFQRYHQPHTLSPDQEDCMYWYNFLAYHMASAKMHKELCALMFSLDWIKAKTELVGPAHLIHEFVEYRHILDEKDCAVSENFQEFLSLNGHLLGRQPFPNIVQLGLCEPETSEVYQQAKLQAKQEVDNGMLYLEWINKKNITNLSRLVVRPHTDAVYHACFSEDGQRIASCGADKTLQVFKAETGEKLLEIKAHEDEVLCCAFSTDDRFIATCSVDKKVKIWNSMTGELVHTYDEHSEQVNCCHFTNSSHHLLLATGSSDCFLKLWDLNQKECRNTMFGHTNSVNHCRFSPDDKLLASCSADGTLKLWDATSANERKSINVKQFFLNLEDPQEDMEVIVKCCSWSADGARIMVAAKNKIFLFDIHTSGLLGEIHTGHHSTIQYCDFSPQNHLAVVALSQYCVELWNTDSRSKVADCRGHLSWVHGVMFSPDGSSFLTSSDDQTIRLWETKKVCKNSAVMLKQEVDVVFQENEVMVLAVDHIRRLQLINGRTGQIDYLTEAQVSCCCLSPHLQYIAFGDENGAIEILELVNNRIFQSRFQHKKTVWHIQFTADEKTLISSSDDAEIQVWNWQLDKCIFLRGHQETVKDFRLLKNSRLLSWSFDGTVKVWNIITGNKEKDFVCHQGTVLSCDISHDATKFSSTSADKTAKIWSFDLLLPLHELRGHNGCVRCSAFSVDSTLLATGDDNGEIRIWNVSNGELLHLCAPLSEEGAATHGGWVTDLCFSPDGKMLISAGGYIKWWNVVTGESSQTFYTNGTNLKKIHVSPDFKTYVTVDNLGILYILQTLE
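Material: cell-free apoptosome with Apaf-1, procaspase-3 and caspase-9; Buffer or medium: Hepes pH 7.5 with detergent and BSA; Reagent: cytochrome c trigger plus (Z-DEVD)2-Rh110 caspase-3 substrate; Times: compound with Apaf-1, dATP, procaspase-3 30 min, then 50 min reaction, room temperature; Technique: Rh110 fluorescence intensity.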
MEKK2wt confirm – raises or lowers MEK5 binding to wildtype human MEKK2, retest; shares compounds with MEKK3 PB1 HTS; bead flow cytometry, Alexa488-MEK5 binding to MEKK2 WT; actives lie on both sides; binding response (% of control), % at 10 µM; 5,900 compounds, 2.4% hits; AID 1892; in the data active = binding response below about 16% or above about 210%; inactive = in between
MEKK2mut confirm – signal of MEK5 binding to mutant human MEKK2, retest | shares compounds with MEKK3 PB1 HTS | bead flow cytometry, Alexa488-MEK5 binding to MEKK2 mutant | percent response, % at 10 µM | 5,900 compounds, 2% hits; in the data active = percent response mostly above about 71%, no sharp cut-off; inactive = mostly below about 38%;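 also: higher means compound restores mutant binding toward wildtype level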
MEKK3 confirm – confirmation of inhibitors of MEK5 binding to human MEKK3; AID 1894; bead flow cytometry, Alexa488-MEK5 binding to MEKK3; stronger effect = lower value; binding response (% of control), % at 10 µM; 5,900 compounds, 1.8% hits; shares compounds with MEKK3 PB1 HTS;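 active = binding response below 72% of control, or above a set upper limit, though filed actives all read lower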;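 also: 100% = DMSO only wells and 0% = binding blocked by excess unlabeled MEK5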
* = called active by the depositor; u = inconclusive; x = no result given; [ ] = dose if it differs, or a comment. A selection: hits, their analogues and other compounds. The true share with any hit is near 3.1%.

SMILES	MEKK3 PB1 HTS	UBC13 inh	MEKK2mut PB1 HTS	PREPL inhibitor	MEKK2 WT-MEK5	Apaf-1 inh	MEKK2wt confirm	MEKK2mut confirm	MEKK3 confirm
COc1cccc(CN2CC(C(=O)NCCOc3ccccc3)CCC2=O)c1 (centres undefined)	101	3	1	-6	101	1	x	x	x
CCOC(=O)c1c(NC(=O)CSc2nnc3c(n2)[nH]c2ccccc23)sc2c1CCN(C)C2	107	-11	15	-7	144*	6	137	20	102
CCCOc1ccc(NC(=O)CC2C(=O)N(CC)C(=S)N2CCCN2CCN(Cc3ccccc3)CC2)cc1 (centres undefined)	103	29	22	-1	155*	30	150	29	109
C/C(=N\Nc1nc2ccccc2s1)c1ccc(Br)s1	111	19	26	26	138*	11	119	15	106
NCC(c1ccc(Cl)cc1Cl)c1c[nH]c2ccccc12 (centres undefined)	109	20	19	36	141*	15	137	23	105
O=C(CCC(=O)Nc1ccc(F)cc1)N/N=C/c1ccccc1O	149*	-11	5	-3	124	4	106	8	107
O=C(Nc1nc(-c2ccccc2)c(C(=O)c2ccccc2)s1)c1ccc(S(=O)(=O)N2CCCC2)cc1	135*	-7	0	-3	102	-13	100	-9	101
COc1cc(/C=C2\SC(=Nc3ccc(O)cc3)NC2=O)cc(OC)c1OC	104	12	-1	12	100	-4	x	x	x
CC12CC3CC(C)(C1)CC(Nc1nc(N4CCOCC4)nc4ccccc14)(C3)C2	114	26	32	1	151*	1	144	18	108
CC(=O)Nc1ccc(Nc2ncnc(N)c2[N+](=O)[O-])cc1	104	-4	6	7	103	0	x	x	x
Nc1nc(=S)c2[nH]cnc2[nH]1	x	-2	x	-5	x	-6	x	x	x
N=c1n(CCO)c2ccccc2n1CCOc1ccc(Cl)cc1Cl	113	44	18	7	148*	37	132	19	108
O=c1c(S(=O)(=O)c2ccc(Cl)cc2)cn(Cc2cccc(F)c2)c2ccc(F)cc12	120	-4	0	5	100	6	x	x	x
O=C(Nc1cc(C(F)(F)F)ccc1F)C1CCCCC1	72*[inhibitor]	2	-18	6	80	-4	92	-4	94
O=C(COC(=O)c1ccc([N+](=O)[O-])o1)Nc1ncc(Cl)cc1Cl	x	-7	x	11	x	3	x	x	x
Cc1ccc(S(=O)(=O)N2CCCCC2)cc1NC(=O)COC(=O)C1(C)CC1(Cl)Cl (centres undefined)	x	-6	x	4	x	10	x	x	x
CCOCCCNc1nc2c(C)cccn2c(=O)c1/C=C1\SC(=S)N(CC(C)C)C1=O	x	-21	x	-11	x	-1	x	x	x
Cc1n[nH]c(=O)c2c(NC(=O)CSc3nncn3C(C)C)oc(C)c12	x	12	x	2	x	-10	x	x	x
Cc1cc(C)nc(-n2nc(C)cc2NC(=O)CN2CCCC(C)C2)n1 (centres undefined)	99	-2	4	9	102	-2	x	x	x
Cc1ccccc1OCC(=O)NCCCNC(=O)c1cccnc1	102	-2	-7	-15	98	3	x	x	x
CCCCCCCCCCCCN1C/C(=C\C(=O)OCC)c2ccccc2S1(=O)=O	93	-34	-12	13	95	25	x	x	x
O=C(COC(=O)c1cccnc1Cl)Nc1cc(S(=O)(=O)N2CCCCCC2)ccc1Cl	x	1	x	x	x	20	x	x	x
CC(=O)c1c(C)oc2c1C(=O)c1ccccc1C2=O	109	x	0	-4	107	x	x	x	x
COc1ccc(-n2c(=S)[nH]c3cc(C(=O)Nc4cccc(C)c4)ccc3c2=O)cc1	155*	-16	-1	-2	105	-17	101	4	103
O=c1[nH]c(SCc2ccccc2[N+](=O)[O-])nc2nc[nH]c12	45*[inhibitor]	-4	12	-2	50	0	102	4	106
SMILES	MEKK3 PB1 HTS	UBC13 inh	MEKK2mut PB1 HTS	PREPL inhibitor	MEKK2 WT-MEK5	Apaf-1 inh	MEKK2wt confirm	MEKK2mut confirm	MEKK3 confirm
COc1ccc(C2CC(=O)c3cnc(NC(=O)c4ccccc4)nc3C2)cc1OC (centres undefined)	105	-8	6	2	107	-1	x	x	x
Nc1cccc2cc(-c3ccccc3)oc12	x	14	x	35	x	0	x	x	x
O=C(NCCc1ccccn1)c1ccc(OC(F)F)cc1	106	6	-2	-5	103	-16	x	x	x
CCn1c(C)nnc1SCC(=O)NC1CCCC1	100	-3	1	-1	99	-3	x	x	x
CCOC(=O)CSc1ncc(-c2ccc([N+](=O)[O-])cc2)[nH]1	134*	-13	1	8	105	-4	98	2	103
O=C(C[n+]1cc(Br)cc2ccccc21)c1ccccc1	93	-6	-8	13	66*[inhibitor]	13	48	-32	70*
CC(=O)NC(c1cc(Cl)c2cccnc2c1O)C1CC1 (centres undefined)	x	-12	x	11	x	0	x	x	x
O=C1CCN(C(=O)Nc2ccccc2Cl)N1	48*[inhibitor]	-9	-24	6	57	-9	104	3	105
O=C(Nn1c(O)c(C=C2N=c3ccccc3=N2)sc1=S)c1ccccc1Cl	82	-41	-26	8	58*[inhibitor]	16	66	-27	89
CCn1c(SCC(=O)NNC(=S)Nc2ccc(C)cc2)nnc1-c1ccc(Cl)cc1	134*	-3	1	8	111	-1	97	0	106
CN1CCC(=O)N(CCOc2ccccc2)CC1	104	-14	2	16	102	11	x	x	x
COc1cc(NC(=O)NCC2CCN(Cc3ccccc3C)CC2)cc(OC)c1OC	106	6	9	x	108	1	x	x	x
O=[N+]([O-])c1cc(/C=N/Nc2nc3ccccc3[nH]2)c(O)cc1O	132*	x	0	34	104	x	98	2	103
COc1ccc(C2C(C#N)=C(N)Oc3cc(O)ccc32)cc1OC (centres undefined)	106	3	12	-1	109	4	x	x	x
